TRPC4 block: TRPC4 (mouse) channel inhibition. AID 2247. HEK293 TRPC4beta/mu-opioid, DAMGO-evoked Fluo4 calcium flux; hits give low values. 300,000 tested, 0.39% active. Q9QUQ5. B-score at 10 µM;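 active = B-score over 3 SD under the library average, no early fluorescence shift, positive overall ratio signal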
Target sequence (Q9QUQ5 whole entry, looked up): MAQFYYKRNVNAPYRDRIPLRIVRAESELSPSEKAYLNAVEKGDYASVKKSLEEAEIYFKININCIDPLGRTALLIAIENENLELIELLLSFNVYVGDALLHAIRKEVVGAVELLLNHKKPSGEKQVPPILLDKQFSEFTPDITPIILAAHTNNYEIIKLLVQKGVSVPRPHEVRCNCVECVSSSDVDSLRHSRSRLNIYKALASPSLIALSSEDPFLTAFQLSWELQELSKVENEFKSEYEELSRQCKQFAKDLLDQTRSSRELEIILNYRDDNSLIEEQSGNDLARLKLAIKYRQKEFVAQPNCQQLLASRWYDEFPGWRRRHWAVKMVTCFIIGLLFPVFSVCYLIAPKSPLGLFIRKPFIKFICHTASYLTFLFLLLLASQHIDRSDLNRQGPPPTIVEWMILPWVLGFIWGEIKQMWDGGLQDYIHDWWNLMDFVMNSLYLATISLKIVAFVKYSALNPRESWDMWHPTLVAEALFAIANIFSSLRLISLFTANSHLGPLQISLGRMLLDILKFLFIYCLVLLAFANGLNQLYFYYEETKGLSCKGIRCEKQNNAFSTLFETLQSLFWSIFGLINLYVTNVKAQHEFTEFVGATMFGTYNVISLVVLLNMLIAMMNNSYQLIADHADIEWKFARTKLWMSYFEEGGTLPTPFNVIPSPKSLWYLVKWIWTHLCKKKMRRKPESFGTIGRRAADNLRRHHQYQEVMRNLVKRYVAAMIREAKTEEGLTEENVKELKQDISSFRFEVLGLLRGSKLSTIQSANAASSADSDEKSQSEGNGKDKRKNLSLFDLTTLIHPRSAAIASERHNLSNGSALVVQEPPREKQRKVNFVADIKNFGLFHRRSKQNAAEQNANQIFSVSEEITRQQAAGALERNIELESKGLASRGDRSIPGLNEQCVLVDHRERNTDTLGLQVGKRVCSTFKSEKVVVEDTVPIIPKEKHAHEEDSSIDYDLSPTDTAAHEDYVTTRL
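Assay system – HEK293 line stably carrying TRPC4beta and mu-opioid receptor · Doses – single dose · Detection – Fluo4 calcium-dye fluorescence, kinetic read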
TRPC6 act: mouse TRPC6 channel activation. HEK293-TRPC6 membrane potential dye fluorescence; hits give high values. B-score at 10 µM. Q61143. AID 2550. 310,000 tested, 0.13% active;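 active = B-score of the integrated fluorescence ratio above library mean plus 3 SD, and starting fluorescence ratio within library mean plus 5 SD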;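 also: higher score means more depolarization so channel activation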
TRPC6 inhibitor: inhibitors of mouse TRPC6 channel; Q61143; HEK293-TRPC6, membrane potential dye, ACh-evoked depolarization; hits give low values; B-score at 10 µM; 310,000 tested, 1.1% active;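 active = B-score under library mean minus 3 SD, initial fluorescence not abnormally high, positive integrated signal ratio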;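 also: B-score derived from integrated fluorescence ratio over the kinetic read; more negative B-score means stronger inhibition of depolarization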
TRPC4 act: opens the mouse TRPC4 cation channel | Q9QUQ5 | HEK293 TRPC4beta/mu-opioid, Fluo4 calcium fluorescence; hits give high values | B-score at 10 µM | 310,000 tested, 0.49% active;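 active = B-score above 5 SD of library B-scores, and initial fluorescence ratio not above library mean plus 5 SD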;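 also: positive B-score marks a calcium rise read as TRPC4 activation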
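Assay system – TRPC4beta and mu-opioid receptor HEK293 stable cells · Measured by – Fluo4 fluorescence, kinetic · Schedule – dye loading 45 min room temperature, 110 s kinetic read · Read-out – B-scored integrated calcium fluorescence ratio · Controls – buffer and maximal DAMGO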
TRPC4 PAM: allosteric potentiators of mouse TRPC4 channel; Q9QUQ5; HEK293 TRPC4beta/mu-opioid, DAMGO EC20, Fluo-4 Ca2+ flux; hits give high values; B-score at 10 µM; 310,000 tested, 0.42% active; AID 2227;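 active = B-score of calcium response area above 5 SD of library B-scores, with initial fluorescence ratio within 5 SD of library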;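 also: B-score of integrated fluorescence ratio over time as area under calcium response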
Numbers without * were called inactive; i = inactive. Sampled rows, rich in hits. Any-hit rate of the full collection: about 2.3%.

SMILES	TRPC4 block	TRPC6 act	TRPC6 inhibitor	TRPC4 act	TRPC4 PAM
Cc1ccc(-c2c(C#N)c(N)n(-c3ccccc3)c(=O)c2C#N)cc1	i	i	i	i	i
CC(C)Cn1c(O)c(N=NC(=O)c2cccc(S(=O)(=O)N3CCCCC3)c2)c2ccccc21	i	i	i	i	17*
S=c1[nH]nc(-c2ccncc2)n1/N=C/C(Cl)=C\c1ccccc1	i	i	i	i	12*
CCCCCc1c(O)nc(SCCN(CC)CC)[nH]c1=O	i	i	i	46*	i
CCOC(=O)COc1cc(-n2c(=S)[nH]c3ccccc3c2=O)c(Cl)cc1Cl	i	i	i	i	31*
CCN(CC)CCCNC(=O)c1cc2c(-c3cccc(OC)c3)nn(C)c2s1	i	i	i	79*	13*
CN(C)C(CNC(C(=O)Nc1ccc(F)cc1)c1ccccc1)c1ccccc1 (stereo not drawn)	i	i	i	139*	i
CCSc1nc2ccccc2c(=O)n1CCc1ccc(OC)c(OC)c1	i	i	i	i	i
CCN(CC(=O)NC1CCS(=O)(=O)C1)S(=O)(=O)c1cc(Br)ccc1Br (stereo not drawn)	i	i	i	i	i
CCc1cccc(NC(=O)CCCCCC2NC(=O)NC2C)c1 (stereo not drawn)	i	i	i	i	i
N#CCCn1cc(C(=O)Nc2ccccn2)c(-c2ccccc2)n1	i	i	i	i	i
Cc1ccc(C(=O)OCC(=O)N2CCc3ccccc32)cc1	i	i	i	i	11*
CN(CC(=O)NCCCc1ccccc1)S(=O)(=O)c1ccc(Br)cc1	i	i	i	i	i
Cn1c(-c2ccc(F)cc2)cnc1NCc1ccc(C#N)cc1	i	i	i	i	i
c1ccc(Cn2c(NCc3ccco3)nc3ccccc32)cc1	-6*	i	i	i	i
OC12CCCCC1C(c1ccc3c(c1)OCO3)N(Cc1ccc(F)cc1)CC2 (stereo not drawn)	i	i	i	48*	i
NC1=NC2=C(CCCC2)C2(CCCCC2)S1	-6*	i	i	i	i
Cc1ccc(C(C)C)cc1OCCCCN1CCCC1	i	i	i	i	26*
CCC(=O)c1ccc(N2CCN(C(=O)c3ccccc3F)CC2)c(F)c1	i	i	i	i	i
O=C(COc1ccc(F)cc1Br)N1CCN(S(=O)(=O)/C=C/c2ccccc2)CC1	i	i	i	i	12*
O=C(c1cccc(C(=O)N2CCN(c3ccccc3)CC2)c1)N1CCN(c2ccccc2)CC1	-7*	i	i	i	i
CCC(CC)NCc1ccc2c(c1)c1ccccc1n2CC	i	i	i	i	i
COc1ccc(/C=N/n2c(SC)nnc2-c2ccccc2)cc1C	i	i	i	i	34*
CCC(C)(C(=O)NC1CCCCC1)N(Cc1cccs1)C(=O)c1ccccn1 (stereo not drawn)	-7*	i	i	46*	i
Cc1ccc(NC(=O)CCc2nc3ccccc3c(=O)[nH]2)cc1S(=O)(=O)N1CCOCC1	i	i	i	i	i
SMILES	TRPC4 block	TRPC6 act	TRPC6 inhibitor	TRPC4 act	TRPC4 PAM
O=C(CCN1CCCCC1=O)NC1CCCN(Cc2ccc(Cl)cc2)C1 (stereo not drawn)	i	i	i	i	14*
CCOc1ccccc1OCCN1CCC(Cc2ccccc2)CC1	i	i	i	i	i
COC(=O)c1ccc(N2CCN(C)CC2)c(NC(=O)c2cccs2)c1	i	i	i	142*	i
CC1CC(C)CN(CCCNC(=O)Cn2cccc2C(=O)c2ccccc2)C1 (stereo not drawn)	i	i	i	105*	i
CCOC(=O)c1cnc2c(Cl)cc(Cl)cc2c1NCCOCCO	i	i	i	i	i
CC(C)N(C(=O)c1nn(C)c2c1CSc1ccccc1-2)C1CCCCC1	i	i	i	i	i
COc1ccc(N2CC(NC(=O)N3CCN(c4ccccc4)CC3)CC2=O)cc1 (stereo not drawn)	i	i	i	i	i
CN(C)C(CNC(=O)c1ccc2c(c1)S(=O)(=O)c1ccccc1C2=O)c1ccco1 (stereo not drawn)	-8*	i	i	120*	i
COCCNc1oc(/C=C/c2ccccc2)nc1C#N	i	i	i	i	i
Cc1cccc(Cn2c(=O)c3c(nc4n3CCCN4Cc3ccccc3)n(C)c2=O)c1	i	i	i	i	20*
COCCn1c(=O)[nH]c(=O)c2cc(C(=O)c3cc(Cl)ccc3O)cnc21	i	i	i	i	i
CCC(c1nnnn1C(C)(C)C)N(Cc1ccco1)Cc1cc2cccc(C)c2[nH]c1=O (stereo not drawn)	i	i	i	i	i
O=C(NCc1ccc(Cl)cc1)N1CCN(Cc2ccccc2)CC1	i	i	i	i	i
Cn1c(-c2ccc(F)cc2)cnc1NCc1ccc(F)cc1F	-6*	i	i	i	i
CCC(C)N(CCNC(=O)c1ccc2c(c1)NC(=O)c1ccccc1S2)C1CCCCC1 (stereo not drawn)	i	i	i	i	i
c1ccc2c3c([nH]c2c1)CCNC3	i	i	i	i	24*
CCC1=NN(C(=O)c2ccc(Cl)cc2)C(O)(c2ccc(C)cc2)C1 (stereo not drawn)	i	i	i	i	i
Cc1nnc(SCCn2c(N3CCCCCC3)nc3c2c(=O)[nH]c(=O)n3C)s1	i	i	i	i	i
Fc1ccccc1CNc1nc(-c2cccnc2)nc2ccccc12	i	i	i	i	i
CCOC(=O)C1=NNC(C(=O)c2ccccc2)C1c1ccc(C)cc1 (stereo not drawn)	-8*	i	i	i	i
CC(C)Oc1ccccc1C1CC(=O)Nc2cc3c(cc21)OCCO3 (stereo not drawn)	i	i	i	i	82*
O=C(O)c1ccc(N2CCc3ccccc32)c([N+](=O)[O-])c1	i	i	i	i	i
COc1ccc(-c2nnc(-c3cc4c(ccc5ccccc54)oc3=O)o2)cc1	i	i	i	i	i

Assay outcomes as filed in PubChem BioAssay.
